Five compounds from ChEMBL document CHEMBL4190381, “Biofilm inhibition and anti-Candida activity of a cationic lipo-benzamide molecule with twin-nonyl chain” (Bioorg Med Chem Lett, 2018) can be followed below.

≈ marks a conversion by molar mass, not a printed value. Calls of active or inactive are those of the source. No cut-off for these calls is given here.

For series [1], the system named is Candida albicans. Kind of series: Antifungal activity against Candida albicans DSY296 assessed as inhibition of fungal growth incubated for 48 hrs by broth microdilution assay. The note with it: DSY296, 48 h. Type of series: functional. A digest of the protocol:
(§1)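 Broth microdilution against planktonic Candida cultures, with fluconazole as reference antifungal. MIC read as lowest concentration giving […] relative to a growth control without compound. Percentage inhibition versus growth control was plotted against concentration.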

Series [2] relates to Candida albicans. Kind of series: Antibiofilm eradication activity against Candida albicans ATCC 90028 grown on polystyrene surface assessed as inhibition of mature biofilm formation added 24 hrs after biofilm maturation and measured after 48 hrs by MTT assay. Type of series: functional. In outline:
(§2)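 1x10^6 C. albicans ATCC 90028 cells allowed to grow and adhere in polystyrene-coated 96-well wells; compound added at different time points to cover adhesion, biofilm formation or mature biofilm stages. Inhibition quantified by MTT metabolic assay against untreated growth control. BIC80 and BEC80 taken as concentrations giving 80% inhibition of formation or of mature biofilm respectively.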

Series [3] relates to Nakaseomyces glabratus. Kind of series: Antifungal activity against Candida glabrata MTCC 3814 assessed as inhibition of fungal growth incubated for 48 hrs by broth microdilution assay. The class given is functional. The note with it: MTCC 3814, 48 h. A digest of the protocol: as §1
Series [4] has as its system Candida tropicalis. The series can be described thus: Antifungal activity against Candida tropicalis MTCC 9038 assessed as inhibition of fungal growth incubated for 48 hrs by broth microdilution assay. Type of series: functional. The following applies: MTCC 9038, 48 h. In outline: as §1
The test system of series [5] is Candida parapsilosis. The series can be described thus: Antifungal activity against Candida parapsilosis MTCC 7043 assessed as inhibition of fungal growth incubated for 48 hrs by broth microdilution assay. The following applies: Lodderomyces parapsilosis, MTCC 7043, 48 h. Type of series: functional. In outline:
as §1

In series [6] the test system is Pichia kudriavzevii. The series can be described thus: Antifungal activity against Candida krusei MTCC 9215 assessed as inhibition of fungal growth incubated for 48 hrs by broth microdilution assay. Type of series: functional. The following applies: MTCC 9215, 48 h. A digest of the protocol: as §1
Series [7] concerns Candida albicans. Kind of series: Antifungal activity against Candida albicans ATCC 90028 planktonic cells assessed as inhibition of fungal growth incubated for 48 hrs by broth microdilution assay. The class given is functional. The following applies: for MIC80: ATCC 90028, 48 h. A digest of the protocol: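 Broth microdilution against planktonic C. albicans ATCC 90028. MIC is the lowest concentration giving […] relative to the growth control. Percent inhibition is taken against an untreated growth control and plotted versus concentration.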

Series [8] deals with Candida albicans. The series can be described thus: Antibiofilm activity against Candida albicans ATCC 90028 grown on polystyrene surface assessed as inhibition of biofilm formation added immediately after cell adhesion by MTT assay. Type of series: functional. In outline:
as §2

In series [9] the test system is Candida albicans. Kind of series: Antifungal activity against Candida albicans DSY294 assessed as inhibition of fungal growth incubated for 48 hrs by broth microdilution assay. The class given is functional. The following applies: DSY294, 48 h. A digest of the protocol: as §1
Series [10] concerns Candida albicans. Kind of series: Antifungal activity against Candida albicans Gu4 assessed as inhibition of fungal growth incubated for 48 hrs by broth microdilution assay. The class given is functional. The note with it: Gu4, 48 h. In outline:
as §1

Series [11] has as its system Candida albicans. The series can be described thus: Antifungal activity against Candida albicans SC5314 assessed as inhibition of fungal growth incubated for 48 hrs by broth microdilution assay. The class given is functional. The following applies: SC5314, 48 h. In outline: as §1
The test system of series [12] is Candida albicans. The series can be described thus: Antifungal activity against Candida albicans Gu5 assessed as inhibition of fungal growth incubated for 48 hrs by broth microdilution assay. The class given is functional. The following applies: Gu5, 48 h. In outline:
as §1

The test system of series [13] is Candida albicans. The series can be described thus: Inhibition of adhesion of Candida albicans ATCC 90028 on polystyrene surface up to 25 ug/ml incubated for 90 mins by MTT assay. The class given is functional, organism-based. A digest of the protocol: as §2
In series [14] the test system is Candida albicans. Kind of series: Toxicity in Candida albicans ATCC 90028 planktonic cells assessed as induction of nucleic acids release at 12.5 ug/ml incubated for 1 hr by spectrophotometry. Type of series: organism-based. In outline: (§3)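 C. albicans cells incubated with increasing compound concentrations. Supernatant OD260 (nucleic acids) and OD280 (proteins) recorded to quantify macromolecule release on lysis.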

The test system of series [15] is Erythrocyte. Kind of series: Hemolytic activity in human erythrocytes assessed as induction of hemolysis incubated for 1 hr by spectrophotometry. Type of series: cell-based. In outline: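 Human erythrocytes incubated with a range of concentrations. Released hemoglobin is measured spectrophotometrically and expressed as percent hemolysis. 1% Triton X-100 gives 100% lysis, and a buffer-treated sample is the negative control. HC90 is the concentration lysing 90% of RBCs.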

Series [16] deals with Candida albicans. The series can be described thus: Inhibition of adhesion of Candida albicans ATCC 90028 on polystyrene surface at 12.5 ug/ml incubated for 90 mins by MTT assay. Type of series: functional. The note with it: ATCC 90028, 1.5 h. A digest of the protocol:
(§4)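 C. albicans ATCC 90028 cells adhered to polystyrene wells with test compound. Adhesion is quantified by MTT metabolic assay and expressed as percent inhibition versus an untreated growth control. Fluconazole is the reference, tested up to 25 µg ml-1.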

The test system of series [17] is Candida albicans. The series can be described thus: Inhibition of adhesion of Candida albicans ATCC 90028 on polystyrene surface incubated for 90 mins by MTT assay. Type of series: functional, organism-based. In outline:
as §4

Series [18] has as its system Candida albicans. Kind of series: Antibiofilm activity against Candida albicans ATCC 90028 grown on polystyrene surface assessed as inhibition of biofilm formation at 1.56 to 25 ug/ml added immediately after cell adhesion by bright-field microscopy. The class given is functional, organism-based. In outline: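 1x10^6 C. albicans ATCC 90028 cells allowed to adhere and grow in polystyrene 96-well wells; compound at 1.56, 3.12, 6.25, 12.5 and 25 µg ml-1; biofilm examined microscopically against an untreated growth control.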

In series [19] the test system is Candida albicans. The series can be described thus: Toxicity in Candida albicans ATCC 90028 planktonic cells assessed as induction of protein release at 12.5 ug/ml incubated for 1 hr by spectrophotometry. The class given is organism-based. In outline: as §3
Series [20] concerns Candida albicans. Kind of series: Toxicity in Candida albicans ATCC 90028 planktonic cells assessed as induction of morphological changes at 3.1 ug/ml incubated for 24 hrs by scanning electron Microscopy. Type of series: organism-based. In outline: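 C. albicans ATCC 90028 cells incubated 24 h with 3.1 µg ml-1 compound. Surface morphology examined by scanning electron microscopy at 2500X and 5000X magnification against untreated cells.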

A short description of series [21]: Safety index, ratio of HC90 for hemolytic activity in human erythrocytes to MIC for antifungal activity against Candida albicans ATCC 90028 planktonic cells. Type of series: toxicity, cell-based.

As for `OC(Cn1cncn1)(Cn1cncn1)c1ccc(F)cc1F` [FLUCONAZOLE], the MIC80 in series [1] was determined as 128 µg/mL (≈ 418 µM); in series [3], 4 µg/mL (≈ 13.1 µM); in series [4] it was 4 µg/mL (≈ 13.1 µM); in series [5], 2 µg/mL (≈ 6.53 µM); in [6], 64 µg/mL (≈ 209 µM); in series [7] it was 4 µg/mL (≈ 13.1 µM). The MIC80 in series [9] is 4 µg/mL (≈ 13.1 µM); in series [10], 4 µg/mL (≈ 13.1 µM); in series [11], 2 µg/mL (≈ 6.53 µM); in series [12], 128 µg/mL (≈ 418 µM). The inhibition result in series [2], in series [8] and in series [13] was “inactive” in each case.

Consider `CCCCCCCCC[N+](C)(CCCCCCCCC)CCNC(=O)c1ccc(OC)cc1.[I-]`, for which the Activity entry in [14], in series [19] and in [20] was “Non-Toxic” throughout. The MIC80 in series [1] came out at 1.5 µg/mL; in [3], 1.5 µg/mL; in [4], 0.7 µg/mL; in series [5], 1.5 µg/mL; in [6], 1.5 µg/mL; in [7] it was 3.1 µg/mL. Also, the MIC80 worked out at 1.5 µg/mL in series [9], 3.1 µg/mL in series [10], 1.5 µg/mL in series [11] and 3.1 µg/mL in series [12]. Besides, the MBEC80 in series [2] worked out at 12.5 µg/mL. Further, in series [15], the HC90 was determined as 12.5 µg/mL. For the same compound, the inhibition at 12.5 µg/mL in series [16] worked out at 90%. Besides, the inhibition result in [17] is “Dose-dependent effect”. Besides, the result in series [18] was Active. The “growth inhibition (GI)” value in [7] is “Dose-dependent effect”. The MBIC80 in series [8] amounted to 3.12 µg/mL. For the same compound, in series [21], the selectivity ratio turned out to be 4.

On to `CCCCCCCC[N+](C)(CCCCCCCC)CCNC(=O)c1ccc(OC)cc1.[I-]`, for which, in [7], the “growth inhibition (GI)” value was “Dose-dependent effect” and the MIC80 was at most 6.2 µg/mL.

As to `CCCCCCCCCC[N+](C)(CCCCCCCCCC)CCNC(=O)c1ccc(OC)cc1.[I-]`, in series [7], the “growth inhibition (GI)” value was “Dose-dependent effect” and the MIC80 is at most 6.2 µg/mL.

Regarding `CCCCCCCCCCC[N+](C)(CCCCCCCCCCC)CCNC(=O)c1ccc(OC)cc1.[I-]`, in series [7], the “growth inhibition (GI)” value is “Dose-dependent effect” and the MIC80 is at most 3.1 µg/mL.
